Source: PubChem BioAssay (The Scripps Research Institute Molecular Screening Center)
M4 ag: agonists of human muscarinic M4 receptor (CHRM4); CHO-K1 hM4/Gqi5, Fluo-8 calcium fluorescence; vehicle 0%, full acetylcholine response 100%; activation, % at 3 µM; 360,000 compounds, 0.14% hits; AID 624127;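 active = activation above the run mean over all test wells plus 3 SD, cut at about 32% in these data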;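 note: peak over basal fluorescence ratio per well then scaled between controls; 0% = DMSO wells and 100% = acetylcholine at EC100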
Target sequence (P08173 whole entry, looked up): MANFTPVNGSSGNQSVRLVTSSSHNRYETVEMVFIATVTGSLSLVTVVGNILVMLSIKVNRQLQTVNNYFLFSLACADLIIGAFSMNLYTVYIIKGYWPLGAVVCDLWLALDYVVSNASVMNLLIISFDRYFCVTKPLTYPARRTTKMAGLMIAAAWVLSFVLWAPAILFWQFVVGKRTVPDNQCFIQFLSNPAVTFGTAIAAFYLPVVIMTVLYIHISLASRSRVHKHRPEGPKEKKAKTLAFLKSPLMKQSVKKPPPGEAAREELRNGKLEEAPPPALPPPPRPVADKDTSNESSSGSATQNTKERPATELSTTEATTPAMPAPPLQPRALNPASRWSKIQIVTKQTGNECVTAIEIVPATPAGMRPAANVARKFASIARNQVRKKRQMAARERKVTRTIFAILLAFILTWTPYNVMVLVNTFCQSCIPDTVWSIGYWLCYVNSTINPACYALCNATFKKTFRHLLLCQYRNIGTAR
CHRM4 PAM: potentiates acetylcholine response at human M4 receptor | P08173 | CHO-K1 hM4/Gqi5, Fluo-8 calcium fluorescence, ACh EC20; 0% = ACh EC20, 100% = maximal ACh | activation, % at 3 µM | 360,000 compounds, 0.4% hits;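 active = activation above its plate's cutoff, the mean activation of sample wells plus 3 SD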
M5 ag: agonists of human muscarinic M5 receptor (CHRM5); P08912; CHO-K1 hM5 cells, Fluo-8 calcium fluorescence; 0% DMSO wells, 100% maximal acetylcholine response; activation, % at 3 µM; 360,000 compounds, 0.19% hits;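 active = activation above the run's mean over test compounds plus 3 SD, cut at about 23% in these data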;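 note: signal is peak over basal fluorescence ratio across the kinetic read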
CHRM4 antagonist: antagonists of human muscarinic M4 receptor (CHRM4); P08173; CHO-hM4 cells, ACh EC80, Fluo-8 calcium fluorescence; inhibition, % at 3 µM; 360,000 compounds, 0.73% hits;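 active = inhibition above its plate's cutoff, the mean inhibition of sample wells plus 3 SD, cut at about 27% in these data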;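 note: 0% = acetylcholine EC80 with DMSO and 100% = DMSO without agonist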
CHRM5 PAM: CHRM5 positive allosteric modulation; CHO-K1 hM5, Fluo-8 calcium, ACh EC20 PAM; 0% = ACh EC20, 100% = ACh EC100; P08912; activation, % at 3 µM; 360,000 compounds, 0.3% hits;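 active = activation above the run cutoff, the mean activation of all test compounds plus 3 SD, cut at about 18% in these data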
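Measured by: Fluo-8 calcium fluorescence; material: human M5 receptor in CHO-K1 cells; schedule: Post-acetylcholine fluorescence recording 140 s; benchmarks: low control EC20 acetylcholine (0%), high control EC100 acetylcholine (100%); read-out: Max/basal fluorescence ratio as % of EC20–EC100 ACh window; compound: single dose, 3 µM nominal final test concentration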
CHRM5 antagonist: antagonists of human muscarinic M5 receptor (CHRM5); P08912; CHO-hM5 cells, Fluo-8 calcium fluorescence, ACh EC80; 360,000 compounds, 0.59% hits; inhibition, % at 3 µM; AID 624040;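 active = inhibition above a per-plate cutoff, the mean of that plate's test compounds plus 3 SD, cut at about 27% in these data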;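 note: 0% = acetylcholine EC80 with DMSO and 100% = DMSO without agonist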
The depositor's hits bear a star. An excerpt weighted towards active compounds, which were near 1.8% of everything screened.

SMILES | M4 ag | CHRM4 PAM | M5 ag | CHRM4 antagonist | CHRM5 PAM | CHRM5 antagonist
COc1ccc(NC(=O)N(C)C[C@H]2Oc3c(NC(=O)Nc4ccc(C(F)(F)F)cc4)cccc3C(=O)N([C@H](C)CO)C[C@@H]2C)cc1 | 37* | -6 | 2 | 29* | -27 | 16
CN1C(=O)CSC1=Nc1ccc(F)cc1 | 1 | 14* | -2 | -20 | 5 | 6
Cc1nnc(N(CCC#N)CCC#N)s1 | 0 | 14 | 0 | 0 | -1 | 7
NS(=O)(=O)c1ccc(CCNC(=O)NC2(C(F)(F)F)Oc3ccccc3O2)cc1 | 0 | -7 | -13 | 7 | 31* | -12
Cn1c(=O)c2c(nc(Oc3ccc4c(c3)OCO4)n2Cc2ccc(Cl)cc2)n(C)c1=O | 1 | 1 | 1 | 7 | 33* | 0
CCCCc1nc(Cl)c(CO)n1Cc1ccc(-c2ccccc2-c2nnn[nH]2)cc1 | 0 | 2 | 33* | -6 | -14 | 2
CC(=O)OC(COc1ccccc1)Cn1cnc2cc(C)c(C)cc21 (centres undefined) | 1 | -4 | -3 | 4 | -3 | -7
CCOC(=O)c1ccc(N2C(=O)CC(Nc3ccc(O)cc3)C2=O)cc1 (centres undefined) | 0 | -4 | 3 | -10 | -1 | -2
COc1ccc(CC(=O)OCC(=O)Nc2ncc(Cl)cc2Cl)cc1OC | 2 | 11 | 2 | 27* | 15 | 5
CC1(C2CC2)NC(=O)N(CC(=O)Nc2ccc(OC(F)F)cc2)C1=O (centres undefined) | 0 | -6 | 0 | -2 | 0 | -2
COC(=O)c1c(O)cc(C(C)(C)C)n(-c2ccc(F)cc2)c1=O | -1 | 37* | -2 | -1 | 3 | 2
Cn1ncc(Br)c1NC(=O)Nc1ccc(OC(F)(F)F)cc1 | 14 | -20 | 4 | -6 | -21 | 27*
CC(C)(C)CNC(=O)c1cccc2c1C(=O)c1ccc(N3CCCC3)cc1S2(=O)=O | 39* | -15 | 22 | 13 | -22 | 12
CCCCSc1ncc(C(=O)OCC)c(N)n1 | -1 | -5 | -6 | 1 | 0 | -3
CCC(C(=O)NC(C)(C)C)n1c(C(c2ccccc2)c2ccccc2)nc2ccccc21 (centres undefined) | 0 | 10 | -4 | -3 | 4 | 1
Nc1nc2ccc(Cl)cc2cc1C(=O)NCCc1c[nH]c2ccccc12 | 20 | -14 | 9 | 28* | -24 | 26
Cc1cc(C)nc(SCCn2c(N3CCOCC3)nc3c2c(=O)[nH]c(=O)n3C)n1 | 0 | 2 | -4 | 12 | 0 | 6
O=C(CSCc1ccc(F)cc1)N1CCN(c2ccccc2)CC1 | 5 | 30* | -4 | -14 | 12 | -4
CC(=O)c1c(O)cc(C)n(-c2ccc(F)cc2)c1=O | 0 | -2 | -2 | 9 | 3 | 2
CC(=O)Nc1cc2c(c([N+](=O)[O-])c1C)C(C)(C)CC2(C)C | 0 | -2 | -11 | -3 | 7 | 7
COc1cc2nc(N3CCN(C(=O)c4ccco4)CC3)nc(N)c2cc1OC | 9 | -13 | 2 | -9 | 3 | -4
O=C(C[n+]1ccccc1)N1c2ccccc2Sc2ccccc21 | 1 | -27 | -10 | 99* | -18 | 98*
Cc1cccc(C)c1N1CCN(C(c2cc3ccccc3o2)c2nnnn2C(C)(C)C)CC1 (centres undefined) | 5 | -4 | 3 | 26* | 0 | 20
CC(C)C[C@H]1CN([C@@H](Cc2ccccc2)CN2CCC[C@@H]2CN2C(=O)C(=O)NC[C@@H]2Cc2ccccc2)C(=O)C(=O)N1CCc1ccccc1 | -1 | -2 | -1 | 0 | 6 | -2
Cc1ccc([C@@H]2[C@@H]3C(=O)N(C)C(=O)[C@@H]3[C@]3(C)C(=O)N(Cc4ccccc4)CC(=O)N23)o1 | 2 | 9 | 4 | 0 | 22* | -5
SMILES | M4 ag | CHRM4 PAM | M5 ag | CHRM4 antagonist | CHRM5 PAM | CHRM5 antagonist
COc1ccc(NC(=O)Nc2ccc3c(c2)C(=O)N([C@H](C)CO)C[C@H](C)[C@@H](CN(C)S(C)(=O)=O)O3)cc1 | 1 | 11 | 3 | -8 | 2 | 1
Cc1cc(F)ccc1S(=O)(=O)N(CC(=O)N1CCOCC1)CC(=O)N1CCOCC1 | 0 | 25* | -1 | -10 | 2 | 6
CC1(C(=O)NS(=O)(=O)c2ccccc2Cl)CCN1C(=O)CC1CCCC1 (centres undefined) | 1 | 15* | 1 | -11 | 0 | 2
Cc1ccc(CNc2ncc(-c3ccc4c(c3)OCO4)n2C)cc1 | 0 | -28 | -7 | 28* | -12 | 5
O=C(CSc1nc2ccccc2c(=O)n1CCCN1CCOCC1)Nc1ccccc1OC(F)F | 10 | -2 | 0 | -14 | 2 | 18
CC(O)CNc1nc2sc3c(c2c(=O)n1CCc1ccccc1)CCCCC3 (centres undefined) | 7 | -3 | 0 | -4 | -4 | -4
COC(=O)C1=CN(Cc2cccs2)C=C(C(=O)OC)C1c1cccc(Cl)c1 | -1 | -7 | -10 | 8 | -21 | 9
CCCOc1ccc(C(=O)NNC(=S)NC(=O)c2ccco2)cc1 | 126* | -49 | 60* | 19 | -29 | 31*
O=C(N/N=C/c1cccc2cccnc12)c1ccccc1O | 7 | -26 | 5 | 35* | -9 | 25
CC1(c2ccc(OC(F)F)cc2)NC(=O)N(CC(=O)Nc2ccc3c(c2)OCO3)C1=O (centres undefined) | 32* | 3 | 41* | 8 | 1 | 17
CC(=O)Nc1ccc(S(=O)(=O)Nc2cccc3cccnc23)cc1 | 6 | -6 | 1 | 10 | -3 | 5
CCNS(=O)(=O)c1ccc(OCCNS(C)(=O)=O)cc1 | 1 | 8 | 0 | 0 | -1 | 3
CCN1CCN(S(=O)(=O)c2ccc(Cl)c(C(=O)NC(C)(C)C)c2)CC1 | 2 | 3 | 1 | 2 | 6 | 1
O=C(Cn1ccccc1=S)c1ccc(Cl)c(Cl)c1 | 2 | -3 | -8 | -1 | -13 | 16
COc1cccc(C2CC(c3ccccc3)=NN2S(=O)(=O)c2ccc(C)cc2)c1OC (centres undefined) | 1 | -6 | 5 | 2 | 27* | 3
Cc1ccc(S(=O)(=O)N2CCC(C(=O)N3Cc4ccccc4C3)CC2)cc1 | 3 | 22* | -5 | -10 | 19* | -10
COc1ccccc1C(CNC(=O)c1cccc(S(=O)(=O)Nc2ccc(C)cc2)c1)N(C)C (centres undefined) | 0 | -14 | -7 | 32* | -14 | 99*
